# Active and inactive are the calls of the source. The calls are words filed in the database; no cut-off is given here.
# Experiments:
# Type in all cases: functional, cell-based
# [1] = system: Glial cell; assay: Antiinflammatory activity in C57BL/6J mouse primary glial cells assessed as decrease in LPS-induced IKBKE mRNA level at 200 nM preincubated for 24 hrs followed by LPS stimulation by qPCR analysis
# Outline: (§1)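 Primary glia from whole brains of 1–2-day-old neonatal C57BL/6J mice (meninges removed, collected in Ca/Mg-free HBSS, oligodendrocytes and neurons separated off). Cells were given 200 nM steroid and stimulated with LPS 250 ng/mL. DMSO served as negative control. Gene expression was measured by qPCR. Data are mean ± SEM, analysed by two-way ANOVA with Newman-Keuls post hoc test.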
# [2] = system: Glial cell; assay: Antiinflammatory activity in C57BL/6J mouse primary glial cells assessed as effect on IKBKE mRNA level at 200 nM incubated for 24 hrs by qPCR analysis
# [3] = system: Glial cell; assay: Antiinflammatory activity in C57BL/6J mouse primary glial cells assessed as effect on TNF-alpha mRNA level at 200 nM incubated for 24 hrs by qPCR analysis
# [4] = system: Glial cell; assay: Antiinflammatory activity in C57BL/6J mouse primary glial cells assessed as decrease in LPS-induced IL-6 mRNA level at 200 nM preincubated for 24 hrs followed by LPS stimulation by qPCR analysis; outline: as §1
# [5] = system: Glial cell; assay: Antiinflammatory activity in C57BL/6J mouse primary glial cells assessed as effect on IL-1 mRNA level at 200 nM incubated for 24 hrs by qPCR analysis
# [6] = system: Glial cell; assay: Antiinflammatory activity in C57BL/6J mouse primary glial cells assessed as decrease in LPS-induced IL-1 mRNA level at 200 nM preincubated for 24 hrs followed by LPS stimulation by qPCR analysis; outline: as §1
# [7] = system: Glial cell; assay: Antiinflammatory activity in C57BL/6J mouse primary glial cells assessed as effect on IL-6 mRNA level at 200 nM incubated for 24 hrs by qPCR analysis
# [8] = system: Glial cell; assay: Antiinflammatory activity in C57BL/6J mouse primary glial cells assessed as decrease in LPS-induced TNF-alpha mRNA level at 200 nM preincubated for 24 hrs followed by LPS stimulation by qPCR analysis; outline: as §1
SMILES,Activity [1],Activity [2],Activity [3],Activity [4],Activity [5],Activity [6],Activity [7],Activity [8]
C[C@@H]1O[C@@H](O[C@H]2C[C@@H]3O[C@@H]4C[C@]5(C)[C@@H](C6=CC(=O)OC6)CC[C@]5(O)[C@@H]5CC[C@](O)(C2)[C@@]3(CO)[C@H]54)[C@H](O)[C@H](O)[C@H]1O,Active,inactive,inactive,Active,inactive,Active,inactive,Active
C[C@@H]1O[C@@H](O[C@H]2C[C@@H](O)[C@]3(CO)[C@H]4[C@H](O)C[C@]5(C)[C@@H](C6=CC(=O)OC6)CC[C@]5(O)[C@@H]4CC[C@]3(O)C2)[C@H](O)[C@H](O)[C@H]1O,Active,inactive,inactive,Active,inactive,Active,inactive,Active
C[C@]12C[C@H]3O[C@H]4C[C@H](O)C[C@@]5(O)CC[C@H]([C@H]3[C@@]45CO)[C@@]1(O)CC[C@@H]2C1=CC(=O)OC1,inactive,inactive,inactive,inactive,inactive,inactive,inactive,inactive
C[C@@H]1O[C@@H](OC[C@@]23[C@@H]4[C@H]5CC[C@]2(O)C[C@@H](O)C[C@@H]3O[C@@H]4C[C@]2(C)[C@@H](C3=CC(=O)OC3)CC[C@]52O)[C@H](O)[C@H](O)[C@H]1O,Active,inactive,inactive,inactive,inactive,,inactive,Active
C[C@H]1O[C@@H](O[C@H]2[C@@H](O)C[C@H](O[C@H]3[C@@H](O)C[C@H](O[C@H]4CC[C@@]5(C)[C@H](CC[C@@H]6[C@@H]5C[C@@H](O)[C@]5(C)[C@@H](C7=CC(=O)OC7)CC[C@]65O)C4)O[C@@H]3C)O[C@@H]2C)C[C@H](O)[C@@H]1O,,inactive,inactive,,inactive,,inactive,
C[C@@H]1O[C@@H](O[C@H]2CC[C@]3(CO)[C@H]4CC[C@]5(C)[C@@H](C6=CC(=O)OC6)CC[C@]5(O)[C@@H]4CC[C@]3(O)C2)[C@H](O)[C@H](O)[C@H]1O,Active,inactive,inactive,Active,inactive,Active,inactive,Active
